Compound activity as filed in PubChem BioAssay.
Rce1 inhib – yeast Rce1p protease inhibitors, primary screen, biochemical, fluorescence, cell-free homogeneous | 290,000 tested, 0.27% active | yeast membranes, quenched prenylated peptide cleavage fluorescence | calls only;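 active means fall in fluorescence gain of 50% or more versus controls, with final raw signal at or below 3038400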;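 further: plate controls were neutral control wells for no effect and wells lacking membranes for full effect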
Target sequence (Q03530 whole entry, looked up): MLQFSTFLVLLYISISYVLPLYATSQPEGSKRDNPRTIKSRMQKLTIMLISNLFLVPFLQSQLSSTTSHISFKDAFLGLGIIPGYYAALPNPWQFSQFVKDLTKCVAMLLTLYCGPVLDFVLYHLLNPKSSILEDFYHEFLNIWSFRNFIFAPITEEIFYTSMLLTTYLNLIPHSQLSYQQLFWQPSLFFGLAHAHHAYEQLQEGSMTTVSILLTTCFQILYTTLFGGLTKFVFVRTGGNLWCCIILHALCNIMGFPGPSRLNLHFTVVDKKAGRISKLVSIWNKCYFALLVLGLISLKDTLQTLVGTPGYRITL
TAAR1 ag – human TAAR1 agonists, primary screen, Fluo-8 calcium fluorescence, CHO RD-HGA16 cells | Trace amine-associated receptor 1 (Homo sapiens), Q96RJ0 | vehicle wells 0%, saturating PEA agonist 100% | activation, % at 3 µM | 360,000 tested, 0.99% active | AID 624467, 2012;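 active means activation above the mean activation of all test compounds in the run plus 3 SD, cut at about 38% in these data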
Target sequence (Q96RJ0 whole entry, looked up): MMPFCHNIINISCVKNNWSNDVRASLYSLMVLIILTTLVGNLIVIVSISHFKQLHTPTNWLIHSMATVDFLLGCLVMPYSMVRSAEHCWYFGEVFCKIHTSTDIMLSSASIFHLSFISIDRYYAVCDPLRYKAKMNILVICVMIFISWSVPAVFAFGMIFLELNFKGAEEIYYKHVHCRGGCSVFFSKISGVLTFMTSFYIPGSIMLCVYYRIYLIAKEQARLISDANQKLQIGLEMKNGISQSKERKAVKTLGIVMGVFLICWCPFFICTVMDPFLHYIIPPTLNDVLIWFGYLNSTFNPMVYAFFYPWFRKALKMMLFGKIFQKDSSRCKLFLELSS
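System: CHO RD-HGA16 cells carrying human TAAR1 plus Gα16; Incubation: 17-24 h seeding, 75 min 37 °C dye, 30 min RT; Measured by: Fluo-8 fluorescence, 5 s baseline then 140 s kinetic read; Control set: DMSO and PEA EC100; Replication: single well for each compound.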
TAAR1 antag – human TAAR1 antagonists, primary screen, Fluo-8 calcium fluorescence, CHO RD-HGA16 cells; antagonist; Trace amine-associated receptor 1 (Homo sapiens), Q96RJ0; 360,000 tested, 1.5% active; inhibition, % at 3 µM;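 active means inhibition above a per-plate cutoff, the mean inhibition of test compounds on that plate plus 3 SD, cut at about 49% in these data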;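 further: 0% = DMSO plus EC80 beta-PEA response and 100% = DMSO alone without agonist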
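System: RD-HGA16 CHO cells with stable hTAAR1 and Gα16 | Probe or stimulus: EC80 β-phenethylamine stimulus | Dosing: 3 µM, single point | Times: Dye loading 75 min at 37 °C, then 30 min room temperature | Measured by: Fluo-8 calcium-sensitive fluorescence | Read-out basis: % inhibition of agonist calcium response | Replicates: n of 1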
Platelet DG rel – inhibitors of platelet dense granule secretion, primary screen, cell-based, MLPCN, human platelets | human platelet-rich plasma, SFLLRN dense granule ATP release, luminescence | inhibition, %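 (compounds screened at 7.5 µM in platelet-rich plasma)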 | 300,000 tested, 0.22% active;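 active means mean replicate score, as percent of positive control, at or above 50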
VLA-4 inh – inhibition in human VLA-4 binding assay, primary screen, VLA-4 allosteric modulator project, MLPCN library, flow cytometry, VLA-4 expressing cells; inhibition, % (about 7 µM as worked out from the volumes in the protocol); ligand binding flow cytometry; 330,000 tested, 0.2% active; in the data active means inhibition above about 50%
TAAR1 ag conf – human TAAR1 agonists, retest of hits, confirmation, Fluo-8 calcium fluorescence, CHO RD-HGA16 cells | shares compounds with TAAR1 ag | activation, % at 3 µM | AID 651783, 2012 | 2,400 tested, 82% active | scaled: DMSO 0%, maximal phenethylamine 100%;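 active means activation above a cutoff set at the run's mean compound activation plus 3 SD, cut at about 39% in these data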
Ga16 ag counter – nonselective calcium mobilization agonists, CHO-Ga16 cells, counter-screen for hTAAR1 agonist project, cell-based, fluorescence, CHO-Ga16 parental line; activation, % at 3 µM; Fluo-8 calcium fluorescence; normalized to maximal ATP response, DMSO zero; AID 651787, 2012; 2,400 tested, 50% active; shares compounds with TAAR1 ag;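 active means activation above the run cutoff, the mean activation over all tested wells plus 3 SD, cut at about 12% in these data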;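 further: 0% = DMSO wells and 100% = maximal ATP response on the peak over basal ratio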
TAAR1 desensitize – TAAR1 desensitization by agonist hits, confirmation, counter-screen for TAAR1 agonist project, cell-based, fluorescence, tachyphylaxis. 2,400 tested, 46% active. inhibition, % at 3 µM. shares compounds with TAAR1 ag. CHO RD-HGA16 hTAAR1, Fluo-8 calcium, beta-PEA response inhibition;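 active means inhibition above the run cutoff, the mean inhibition of all test compounds plus 3 SD, cut at about 49% in these data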;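 further: beta-PEA stimulus applied at its EC80; loss of beta-PEA calcium signal after compound pretreatment read as receptor desensitization; 0% = DMSO with beta-PEA at EC80 and 100% = DMSO alone without agonist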
Ga16 antag count – inhibition of ATP-evoked calcium response in CHO-Ga16 cells, counter-screen for TAAR1 agonist project, cell-based, fluorescence; shares compounds with TAAR1 ag; CHO-Ga16 ATP-induced calcium, Fluo-8 fluorescence; inhibition, % at 3 µM; 2,400 tested, 39% active; AID 651952, 2012;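 active means inhibition above the plate's mean compound inhibition plus 3 SD, computed per plate, cut at about 22% in these data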;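 further: 0% = EC80 ATP with DMSO and 100% = DMSO wells without ATP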
Active calls of the source: *; i = inactive; . = not tested or not shown; + = active, no number. An excerpt weighted towards active compounds, which were near 2.6% of everything screened.

SMILES	Rce1 inhib	TAAR1 ag	TAAR1 antag	Platelet DG rel	VLA-4 inh	TAAR1 ag conf	Ga16 ag counter	TAAR1 desensitize	Ga16 antag count
CCCCCCn1c(=O)[nH]c2nc3cc(N)c(C)cc3nc2c1=O	.	118.3*	71.5*	.	.	105.3*	84.7*	47.6	49.2*
CCc1ccc(OCC(=O)NNCC(=O)Nc2ccc(OC)cc2)cc1	.	1.9	-6.8	.	.	.	.	.	.
Cc1cc(C)c(OCCCCNCc2ccccc2)c(Cl)c1	i	48.0*	-8.2	-7.9	31.3	48.0*	21.7*	23.1	23.9*
CC(=O)N1c2ccc(S(=O)(=O)NCCC(=O)N3CCCC(C)C3)cc2CC1C (stereo not drawn)	i	2.9	-29.1	-2.4	2.8	.	.	.	.
Cc1ccc(/C=N/NC(=O)c2nnn(-c3nonc3N)c2-c2cccs2)cc1	i	131.1*	77.6*	-13.7	-4.3	128.7*	96.1*	79.0*	42.5*
CS(=O)(=O)N(CC(=O)N1CCCC1)C1CCCCC1	.	1.4	-21.6	.	.	.	.	.	.
CC(C)(C)c1ccc(S(=O)(=O)NC(=O)C2(C)CCN2C(=O)c2cccc3ccccc23)cc1 (stereo not drawn)	.	45.6*	-15.4	.	.	66.5*	14.1*	12.2	3.9
CC(C)CSC1=NSC2=NC(=O)/C(=C\c3coc4ccccc4c3=O)C(=N)N12	i	423.7*	106.8*	3.2	i	118.5*	105.6*	91.0*	82.1*
COC(=O)C1=C(C)N(Cc2ccc(C(F)(F)F)cc2)C(=NCc2ccccc2)NC1c1cccc(C(F)(F)F)c1 (stereo not drawn)	.	18.3	29.4	.	.	.	.	.	.
CCCC(=O)NC(=S)Nc1cccc(NC(=O)c2ccccc2Cl)c1	i	1.1	6.9	10.4	11.9	.	.	.	.
CCCCc1c(-c2ccc(OC)c(OC)c2)ncn1CCc1ccccc1OC	.	59.2*	58.0*	.	.	64.3*	6.9	68.0*	41.9*
Cc1ccc(S(=O)(=O)N2[C@H](CC(=O)c3cccc4ccccc34)OC[C@@H]2C)cc1	.	3.9	-9.8	.	.	.	.	.	.
CCN(CC(=O)NCc1cccs1)CC(=O)Nc1c(Cl)ccc(C)c1Cl	.	5.1	20.7	.	14.1	.	.	.	.
COc1c(C)cc(C(O)c2ncc(-c3ccc4ccccc4c3)[nH]2)cc1C (stereo not drawn)	.	7.7	-14.1	.	.	.	.	.	.
O=C(Cc1nnc(NC(=O)Nc2ccccc2)s1)Nc1ccccc1	i	52.3*	42.6	6.3	11.5	64.6*	1.7	70.5*	7.7
Cc1cc(N/N=C/c2ccccc2)nc(NCc2ccccc2)n1	i	50.5*	27.7	16.5	5.1	62.7*	17.0*	39.2	17.6
c1ccc(CCN2CN=C(Nc3nc4ccccc4s3)NC2)cc1	i	78.8*	51.0*	-36.4	6.8	40.0*	-0.2	10.5	3.0
Cc1ccc2sc(N(CCCN(C)C)C(=O)c3ccc(S(=O)(=O)N(C)C4CCCCC4)cc3)nc2c1C	i	53.3*	31.2	-17.2	10.2	28.4	12.9*	20.6	17.8
O=C(O)c1cccc(Nc2nc(-c3ccc([N+](=O)[O-])cc3)nc3ccccc23)c1	i	3.2	4.3	-9.8	14.4	.	.	.	.
O=C(O)c1ccc(N/N=C/C=C/c2ccccc2)cc1	i	57.0*	4.1	24.5	-5.4	30.4	11.9*	16.2	16.5
COc1ccccc1CCn1cnc(-c2ccc(OC)c(OC)c2)c1CC(C)C	.	54.4*	68.1*	.	.	93.2*	24.2*	84.2*	45.2*
O=c1cc(N/N=C/c2ccccc2)[nH]c(=O)[nH]1	i	57.6*	31.0	2.5	-4.0	83.9*	14.9*	90.0*	7.3
O=C(CC[C@H]1O[C@@H](n2cnc3c(NC(=O)c4ccccc4)ncnc32)[C@H](O)[C@@H]1O)NCc1ccco1	.	0.3	-13.1	.	.	.	.	.	.
NC(=NCCc1ccccc1)NC(=O)c1cc(Cl)ccc1O	i	89.6*	76.8*	3.6	0.6	90.6*	4.2	93.7*	23.3*
COc1ccc(C(CNC(=O)c2ccc(OC)c(S(=O)(=O)N3CCCC3)c2)N2CCCC2)cc1 (stereo not drawn)	.	4.8	10.8	.	20.7	.	.	.	.
SMILES	Rce1 inhib	TAAR1 ag	TAAR1 antag	Platelet DG rel	VLA-4 inh	TAAR1 ag conf	Ga16 ag counter	TAAR1 desensitize	Ga16 antag count
Cc1ncoc1C(=O)NC1CCCc2c1cnn2-c1ccc(C(C)(C)C)cc1 (stereo not drawn)	i	2.5	-13.8	2.7	.	.	.	.	.
c1ccc(SCCOCCN2CCc3ccccc3C2)cc1	i	50.2*	-19.8	11.0	3.7	61.5*	0.2	14.8	3.7
CCCN(C)C1CN(Cc2cn(Cc3ccccc3)nn2)S(=O)(=O)C1 (stereo not drawn)	.	2.1	-21.4	.	.	.	.	.	.
COc1ccc(CNC(=O)c2cccnc2Sc2ccc(Cl)cc2)cc1	i	.	.	-2.7	-17.3	.	.	.	.
COc1ccc2cc(C(=O)N/N=C/c3sc4ccccc4c3O)ccc2c1	i	107.9*	28.1	-1.1	-4.6	48.8*	56.5*	43.8	53.1*
COc1ccccc1CNC(=O)CC1C(=O)NCCN1C1Cc2ccccc2C1 (stereo not drawn)	i	69.6*	19.2	2.0	12.2	72.4*	5.2	2.7	-1.5
CCOc1cccc(-c2c(C(=O)N/N=C/c3cccs3)nnn2-c2nonc2N)c1	+	110.1*	20.7	-16.8	-0.1	91.4*	55.2*	38.2	21.1
O=C1CCC(=O)N1Cc1c(Cl)cccc1Cl	i	-1.8	-5.2	0.8	22.7	.	.	.	.
CC(=NNC(=O)c1ccncc1)c1cccc(Br)c1	.	-0.8	14.7	.	.	.	.	.	.
CCOC(=O)c1c(NC(=O)CSc2nnc(C)s2)sc2c1CCCCC2	i	57.7*	-11.0	-1.4	-4.7	40.1*	23.1*	11.9	15.4
COCCN(C(=O)CSc1nc2ccccc2o1)c1c(N)n(Cc2ccccc2)c(=O)[nH]c1=O	.	-0.1	-5.1	.	6.2	.	.	.	.
Cc1ccc(S(=O)(=O)NC(C)C(=O)NC(C)c2cccs2)cc1 (stereo not drawn)	.	3.7	-7.8	-2.2	-3.5	.	.	.	.
